Assay results taken from ChEMBL document CHEMBL5150051, “Identification and Characterization of a Novel Indoleamine 2,3-Dioxygenase 1 Protein Degrader for Glioblastoma” (J Med Chem, 2022).

Biological target: Protein cereblon/Indoleamine 2,3-dioxygenase 1 (Homo sapiens, UniProt P14902+Q96SW2)
Assay: Protac activity at IDO1/CRBN in IFNgamma-stimulated human U87 cells assessed as IDO1 degradation at 10 uM measured after 24 hrs by Western blotting analysis relative to control
Format: cell-based
Procedure, shortened: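 U87 GBM cells primed with human IFNγ 50 ng/mL for 24 h, then exposed to PROTAC at 10 μM for 24 h. Lysates run on western blot; IDO1 bands quantified by densitometry and expressed as percent of normalized IDO1 protein level.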

Protein cereblon/Indoleamine 2,3-dioxygenase 1, sequence (P14902 whole entry, looked up): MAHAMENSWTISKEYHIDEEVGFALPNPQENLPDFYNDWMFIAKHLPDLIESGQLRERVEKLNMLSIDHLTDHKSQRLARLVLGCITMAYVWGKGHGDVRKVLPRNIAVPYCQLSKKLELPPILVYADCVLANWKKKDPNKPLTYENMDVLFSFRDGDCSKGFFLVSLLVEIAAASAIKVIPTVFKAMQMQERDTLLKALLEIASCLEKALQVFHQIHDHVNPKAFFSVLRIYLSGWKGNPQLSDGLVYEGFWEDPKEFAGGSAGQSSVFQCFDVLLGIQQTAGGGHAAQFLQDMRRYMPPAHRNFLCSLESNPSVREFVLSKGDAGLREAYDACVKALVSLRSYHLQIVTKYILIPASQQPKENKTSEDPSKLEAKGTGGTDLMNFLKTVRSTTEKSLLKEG
Protein cereblon/Indoleamine 2,3-dioxygenase 1, sequence (Q96SW2 whole entry, looked up): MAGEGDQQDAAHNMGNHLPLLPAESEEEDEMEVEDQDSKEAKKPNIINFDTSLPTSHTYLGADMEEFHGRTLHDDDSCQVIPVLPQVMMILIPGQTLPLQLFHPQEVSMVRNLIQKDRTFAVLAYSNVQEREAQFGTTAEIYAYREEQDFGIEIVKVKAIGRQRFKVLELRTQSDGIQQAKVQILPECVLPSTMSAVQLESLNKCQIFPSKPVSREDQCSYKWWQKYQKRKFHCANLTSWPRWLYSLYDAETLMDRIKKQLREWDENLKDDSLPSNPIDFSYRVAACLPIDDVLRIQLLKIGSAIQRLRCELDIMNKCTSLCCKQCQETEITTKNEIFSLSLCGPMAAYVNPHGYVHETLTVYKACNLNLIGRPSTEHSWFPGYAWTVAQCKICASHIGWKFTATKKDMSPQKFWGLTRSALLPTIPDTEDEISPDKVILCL

SMILES | Activity [%]
C[C@@H](C(=O)Nc1ccc(OCCCCNC(=O)COc2cccc3c2C(=O)N(C2CCC(=O)NC2=O)C3=O)cc1)[C@H]1CC[C@@H](c2ccnc3ccc(F)cc32)CC1 (stereo not given in full) | 10
C[C@@H](C(=O)Nc1ccc(OCCCCCCCNC(=O)COc2cccc3c2C(=O)N(C2CCC(=O)NC2=O)C3=O)cc1)[C@H]1CC[C@@H](c2ccnc3ccc(F)cc32)CC1 (stereo not given in full) | 0
C[C@@H](C(=O)Nc1ccc(OC2CCN(C(=O)CCOCCOc3cccc4c3C(=O)N(C3CCC(=O)NC3=O)C4=O)CC2)cc1)[C@H]1CC[C@@H](c2ccnc3ccc(F)cc32)CC1 (stereo not given in full) | 45
C[C@@H](C(=O)Nc1ccc(OCCOCCOCCOCCOCCOCCNC(=O)COc2cccc3c2C(=O)N(C2CCC(=O)NC2=O)C3=O)cc1)[C@H]1CC[C@@H](c2ccnc3ccc(F)cc32)CC1 (stereo not given in full) | 46
C[C@@H](C(=O)Nc1ccc(OC2CN(C(=O)CCOCCNc3cccc4c3C(=O)N(C3CCC(=O)NC3=O)C4=O)C2)cc1)[C@H]1CC[C@@H](c2ccnc3ccc(F)cc32)CC1 (stereo not given in full) | 90
C[C@@H](C(=O)Nc1ccc(Cl)c(OCCCCCCNc2cccc3c2C(=O)N(C2CCC(=O)NC2=O)C3=O)c1)[C@H]1CC[C@@H](c2ccnc3ccc(F)cc32)CC1 (stereo not given in full) | 0
C[C@@H](C(=O)Nc1ccc(OC2CCN(C(=O)CCOCCNc3cccc4c3C(=O)N(C3CCC(=O)NC3=O)C4=O)CC2)cc1)[C@H]1CC[C@@H](c2ccnc3ccc(F)cc32)CC1 (stereo not given in full) | 33
C[C@@H](C(=O)Nc1ccc(Cl)c(OCCOCCOCCOCCOCCOCCNc2cccc3c2C(=O)N(C2CCC(=O)NC2=O)C3=O)c1)[C@H]1CC[C@@H](c2ccnc3ccc(F)cc32)CC1 (stereo not given in full) | 0
C[C@@H](C(=O)Nc1ccc(OC2CCN(C(=O)CCOCCOCCOc3cccc4c3C(=O)N(C3CCC(=O)NC3=O)C4=O)CC2)cc1)[C@H]1CC[C@@H](c2ccnc3ccc(F)cc32)CC1 (stereo not given in full) | 80
C[C@@H](C(=O)Nc1ccc(Cl)c(OCCCNc2cccc3c2C(=O)N(C2CCC(=O)NC2=O)C3=O)c1)[C@H]1CC[C@@H](c2ccnc3ccc(F)cc32)CC1 (stereo not given in full) | 36
C[C@@H](C(=O)Nc1ccc(Cl)c(OCCOCCOCCOCCNC(=O)COc2cccc3c2C(=O)N(C2CCC(=O)NC2=O)C3=O)c1)[C@H]1CC[C@@H](c2ccnc3ccc(F)cc32)CC1 (stereo not given in full) | 0
C[C@@H](C(=O)Nc1ccc(OCCOCCOCCOCCOCCNC(=O)COc2cccc3c2C(=O)N(C2CCC(=O)NC2=O)C3=O)cc1)[C@H]1CC[C@@H](c2ccnc3ccc(F)cc32)CC1 (stereo not given in full) | 0
C[C@@H](C(=O)Nc1ccc(OC2CN(C(=O)CCOCCOCCOc3cccc4c3C(=O)N(C3CCC(=O)NC3=O)C4=O)C2)cc1)[C@H]1CC[C@@H](c2ccnc3ccc(F)cc32)CC1 (stereo not given in full) | 74
C[C@@H](C(=O)Nc1ccc(Cl)c(OCCOCCOCCOCCOc2cccc3c2C(=O)N(C2CCC(=O)NC2=O)C3=O)c1)[C@H]1CC[C@@H](c2ccnc3ccc(F)cc32)CC1 (stereo not given in full) | 13
C[C@@H](C(=O)Nc1ccc(Cl)c(OCCOCCOCCOCCOCCOc2cccc3c2C(=O)N(C2CCC(=O)NC2=O)C3=O)c1)[C@H]1CC[C@@H](c2ccnc3ccc(F)cc32)CC1 (stereo not given in full) | 0
C[C@@H](C(=O)Nc1ccc(Cl)c(OCCCNC(=O)COc2cccc3c2C(=O)N(C2CCC(=O)NC2=O)C3=O)c1)[C@H]1CC[C@@H](c2ccnc3ccc(F)cc32)CC1 (stereo not given in full) | 67
C[C@@H](C(=O)Nc1ccc(OCCCCCCCCCCOc2cccc3c2C(=O)N(C2CCC(=O)NC2=O)C3=O)cc1)[C@H]1CC[C@@H](c2ccnc3ccc(F)cc32)CC1 (stereo not given in full) | 0
C[C@@H](C(=O)Nc1ccc(OC2CN(C(=O)CCOCCNC(=O)COc3cccc4c3C(=O)N(C3CCC(=O)NC3=O)C4=O)C2)cc1)[C@H]1CC[C@@H](c2ccnc3ccc(F)cc32)CC1 (stereo not given in full) | 86

SMILES | Activity [%]
C[C@@H](C(=O)Nc1ccc(OC2CN(C(=O)CCOCCOCCNC(=O)COc3cccc4c3C(=O)N(C3CCC(=O)NC3=O)C4=O)C2)cc1)[C@H]1CC[C@@H](c2ccnc3ccc(F)cc32)CC1 (stereo not given in full) | 9
C[C@@H](C(=O)Nc1ccc(Cl)c(OCCOCCOc2cccc3c2C(=O)N(C2CCC(=O)NC2=O)C3=O)c1)[C@H]1CC[C@@H](c2ccnc3ccc(F)cc32)CC1 (stereo not given in full) | 6
C[C@@H](C(=O)Nc1ccc(Cl)c(OCCCCCCNC(=O)COc2cccc3c2C(=O)N(C2CCC(=O)NC2=O)C3=O)c1)[C@H]1CC[C@@H](c2ccnc3ccc(F)cc32)CC1 (stereo not given in full) | 0
C[C@@H](C(=O)Nc1ccc(Cl)c(OCCCCCCCCCNc2cccc3c2C(=O)N(C2CCC(=O)NC2=O)C3=O)c1)[C@H]1CC[C@@H](c2ccnc3ccc(F)cc32)CC1 (stereo not given in full) | 0
C[C@@H](C(=O)Nc1ccc(Cl)c(OCCCCCCOc2cccc3c2C(=O)N(C2CCC(=O)NC2=O)C3=O)c1)[C@H]1CC[C@@H](c2ccnc3ccc(F)cc32)CC1 (stereo not given in full) | 0
C[C@@H](C(=O)Nc1ccc(Cl)c(OCCOCCOCCOCCOCCOCCOc2cccc3c2C(=O)N(C2CCC(=O)NC2=O)C3=O)c1)[C@H]1CC[C@@H](c2ccnc3ccc(F)cc32)CC1 (stereo not given in full) | 0
C[C@@H](C(=O)Nc1ccc(Cl)c(OCCCCCCCCCOc2cccc3c2C(=O)N(C2CCC(=O)NC2=O)C3=O)c1)[C@H]1CC[C@@H](c2ccnc3ccc(F)cc32)CC1 (stereo not given in full) | 16
C[C@@H](C(=O)Nc1ccc(OC2CCN(CCCOCCOCCOc3cccc4c3C(=O)N(C3CCC(=O)NC3=O)C4=O)CC2)cc1)[C@H]1CC[C@@H](c2ccnc3ccc(F)cc32)CC1 (stereo not given in full) | 0
C[C@@H](C(=O)Nc1ccc(OCCCCCCCCCCNC(=O)COc2cccc3c2C(=O)N(C2CCC(=O)NC2=O)C3=O)cc1)[C@H]1CC[C@@H](c2ccnc3ccc(F)cc32)CC1 (stereo not given in full) | 0
C[C@@H](C(=O)Nc1ccc(OC2CN(CCCOCCOCCNC(=O)COc3cccc4c3C(=O)N(C3CCC(=O)NC3=O)C4=O)C2)cc1)[C@H]1CC[C@@H](c2ccnc3ccc(F)cc32)CC1 (stereo not given in full) | 0
C[C@@H](C(=O)Nc1ccc(OC2CCN(CCCOCCOCCNC(=O)COc3cccc4c3C(=O)N(C3CCC(=O)NC3=O)C4=O)CC2)cc1)[C@H]1CC[C@@H](c2ccnc3ccc(F)cc32)CC1 (stereo not given in full) | 33
C[C@@H](C(=O)Nc1ccc(Cl)c(OCCOCCOCCOCCOCCOCCNC(=O)COc2cccc3c2C(=O)N(C2CCC(=O)NC2=O)C3=O)c1)[C@H]1CC[C@@H](c2ccnc3ccc(F)cc32)CC1 (stereo not given in full) | 0
C[C@@H](C(=O)Nc1ccc(Cl)c(OCCCCCCCCCNC(=O)COc2cccc3c2C(=O)N(C2CCC(=O)NC2=O)C3=O)c1)[C@H]1CC[C@@H](c2ccnc3ccc(F)cc32)CC1 (stereo not given in full) | 0
C[C@@H](C(=O)Nc1ccc(OCCOCCOCCOCCOCCOCCOc2cccc3c2C(=O)N(C2CCC(=O)NC2=O)C3=O)cc1)[C@H]1CC[C@@H](c2ccnc3ccc(F)cc32)CC1 (stereo not given in full) | 0
C[C@@H](C(=O)Nc1ccc(Cl)c(OCCOCCOCCOCCOCCNc2cccc3c2C(=O)N(C2CCC(=O)NC2=O)C3=O)c1)[C@H]1CC[C@@H](c2ccnc3ccc(F)cc32)CC1 (stereo not given in full) | 0
C[C@@H](C(=O)Nc1ccc(Cl)c(OCCOCCOCCNC(=O)COc2cccc3c2C(=O)N(C2CCC(=O)NC2=O)C3=O)c1)[C@H]1CC[C@@H](c2ccnc3ccc(F)cc32)CC1 (stereo not given in full) | 40
C[C@@H](C(=O)Nc1ccc(OCCCCCCCCCCNc2cccc3c2C(=O)N(C2CCC(=O)NC2=O)C3=O)cc1)[C@H]1CC[C@@H](c2ccnc3ccc(F)cc32)CC1 (stereo not given in full) | 0

Next, values leading:

Activity [%] | SMILES
48 | C[C@@H](C(=O)Nc1ccc(OCCOCCNC(=O)COc2cccc3c2C(=O)N(C2CCC(=O)NC2=O)C3=O)cc1)[C@H]1CC[C@@H](c2ccnc3ccc(F)cc32)CC1 (stereo not given in full)
71 | C[C@@H](C(=O)Nc1ccc(Cl)c(OCCOCCOCCNc2cccc3c2C(=O)N(C2CCC(=O)NC2=O)C3=O)c1)[C@H]1CC[C@@H](c2ccnc3ccc(F)cc32)CC1 (stereo not given in full)
23 | C[C@@H](C(=O)Nc1ccc(OCCOCCNc2cccc3c2C(=O)N(C2CCC(=O)NC2=O)C3=O)cc1)[C@H]1CC[C@@H](c2ccnc3ccc(F)cc32)CC1 (stereo not given in full)
0 | C[C@@H](C(=O)Nc1ccc(OCCOCCOCCOCCOc2cccc3c2C(=O)N(C2CCC(=O)NC2=O)C3=O)cc1)[C@H]1CC[C@@H](c2ccnc3ccc(F)cc32)CC1 (stereo not given in full)
66 | C[C@@H](C(=O)Nc1ccc(Cl)c(OCCOCCNc2cccc3c2C(=O)N(C2CCC(=O)NC2=O)C3=O)c1)[C@H]1CC[C@@H](c2ccnc3ccc(F)cc32)CC1 (stereo not given in full)
77 | C[C@@H](C(=O)Nc1ccc(OCCOCCOCCNc2cccc3c2C(=O)N(C2CCC(=O)NC2=O)C3=O)cc1)[C@H]1CC[C@@H](c2ccnc3ccc(F)cc32)CC1 (stereo not given in full)
0 | C[C@@H](C(=O)Nc1ccc(OCCCCNc2cccc3c2C(=O)N(C2CCC(=O)NC2=O)C3=O)cc1)[C@H]1CC[C@@H](c2ccnc3ccc(F)cc32)CC1 (stereo not given in full)
47 | C[C@@H](C(=O)Nc1ccc(OCCOCCOCCNC(=O)COc2cccc3c2C(=O)N(C2CCC(=O)NC2=O)C3=O)cc1)[C@H]1CC[C@@H](c2ccnc3ccc(F)cc32)CC1 (stereo not given in full)
0 | C[C@@H](C(=O)Nc1ccc(Cl)c(OCCOCCOCCOCCNc2cccc3c2C(=O)N(C2CCC(=O)NC2=O)C3=O)c1)[C@H]1CC[C@@H](c2ccnc3ccc(F)cc32)CC1 (stereo not given in full)
0 | C[C@@H](C(=O)Nc1ccc(OCCOCCOCCOCCNC(=O)COc2cccc3c2C(=O)N(C2CCC(=O)NC2=O)C3=O)cc1)[C@H]1CC[C@@H](c2ccnc3ccc(F)cc32)CC1 (stereo not given in full)
94 | C[C@@H](C(=O)Nc1ccc(OC2CN(C(=O)CCOCCOCCNc3cccc4c3C(=O)N(C3CCC(=O)NC3=O)C4=O)C2)cc1)[C@H]1CC[C@@H](c2ccnc3ccc(F)cc32)CC1 (stereo not given in full)
0 | C[C@@H](C(=O)Nc1ccc(OCCOCCOCCOCCOCCOCCNc2cccc3c2C(=O)N(C2CCC(=O)NC2=O)C3=O)cc1)[C@H]1CC[C@@H](c2ccnc3ccc(F)cc32)CC1 (stereo not given in full)
0 | C[C@@H](C(=O)Nc1ccc(OCCOCCOCCOCCNc2cccc3c2C(=O)N(C2CCC(=O)NC2=O)C3=O)cc1)[C@H]1CC[C@@H](c2ccnc3ccc(F)cc32)CC1 (stereo not given in full)
0 | C[C@@H](C(=O)Nc1ccc(OCCOCCOCCOCCOCCOc2cccc3c2C(=O)N(C2CCC(=O)NC2=O)C3=O)cc1)[C@H]1CC[C@@H](c2ccnc3ccc(F)cc32)CC1 (stereo not given in full)
0 | C[C@@H](C(=O)Nc1ccc(OCCOCCOCCOCCOCCNc2cccc3c2C(=O)N(C2CCC(=O)NC2=O)C3=O)cc1)[C@H]1CC[C@@H](c2ccnc3ccc(F)cc32)CC1 (stereo not given in full)
